Values joined by “and” are separate entries in the source; they are usually repeats but may differ in a detail not shown here. Identical values can stand only once.
What was measured:
Fibroblast = assay: Multiplex assay against human fibroblast; assay type: toxicity, cell-based
Summary of the method: (§1)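 Imaging took place on a CQ1 microscope at 37°C and 5% CO2 once compound had been added to live cells stained at seeding with Hoechst33342, BioTracker Green Microtubule Cytoskeleton Dye, MitoTracker Red and Annexin V Alexa Fluor 680. CellPathfinder machine-learning gating classed cells as Hoechst high-intensity objects or normal cells, classed normal cells as having healthy, pyknosed or fragmented nuclei, and classed pyknosed cells as mitotic or apoptotic. Tubulin, mitochondrial-mass and membrane-permeability phenotypes are per cents of the healthy-nucleus cells.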

HEK-293T = assay: Multiplex assay against HEK293T; assay type: toxicity, cell-based; settings: human; summary of the method: as §1
[1] = 12 h, 1 µM, compound concentration 1 uM
[2] = 12 h, 10 µM, compound concentration 10 uM
[3] = 24 h, 1 µM, compound concentration 1 uM
[4] = 24 h, 10 µM, compound concentration 10 uM
[5] = 48 h, 1 µM, compound concentration 1 uM
[6] = 48 h, 10 µM, compound concentration 10 uM

Cc1cc(-c2ccc3c(c2)CC[C@H]3N2CC3(CCN(C(=O)Cc4cn5cc(C)sc5n4)CC3)C2)ncn1 [PF-5190457]
Population Apoptotic (%) (Fibroblast; [1]): 29% and 30%
Population Fragmented Nuclei (%) (Fibroblast; [1]): 16% and 18%
Population Healthy Nuclei (%) (Fibroblast; [1]): 71% and 46%
Population Hoechst High Intensity Objects (%) (Fibroblast; [1]): 4%
Population Membrane Permeable-Phenotype (%) (Fibroblast; [1]): 1% and 9%
Population Mitochondria Different-Phenotype (%) (Fibroblast; [1]): 5% and 0%
Population Mitotic Cells (%) (Fibroblast; [1]): 70%
Population Normal (%) (Fibroblast; [1]): 96% and 95%
Population Tubulin-Different-Phenotype (%) (Fibroblast; [1]): 24% and 48%
Total Cell Count (Fibroblast; [1]): 150 and 121
Population Apoptotic (%) (Fibroblast; [2]): 36% and 45%
Population Fragmented Nuclei (%) (Fibroblast; [2]): 17% and 20%
Population Healthy Nuclei (%) (Fibroblast; [2]): 63% and 55%
Population Hoechst High Intensity Objects (%) (Fibroblast; [2]): 4% and 1%
Population Membrane Permeable-Phenotype (%) (Fibroblast; [2]): 1% and 6%
Population Mitochondria Different-Phenotype (%) (Fibroblast; [2]): 5% and 4%
Population Mitotic Cells (%) (Fibroblast; [2]): 63% and 54%
Population Normal (%) (Fibroblast; [2]): 95% and 98%
Population Pyknosed Nuclei (%) (Fibroblast; [2]): 18% and 24%
Population Tubulin-Different-Phenotype (%) (Fibroblast; [2]): 38% and 56%
Total Cell Count (Fibroblast; [2]): 186 and 138
Population Fragmented Nuclei (%) (Fibroblast; [3]): 19% and 23%
Population Healthy Nuclei (%) (Fibroblast; [3]): 72% and 43%
Population Hoechst High Intensity Objects (%) (Fibroblast; [3]): 2% and 3%
Population Membrane Permeable-Phenotype (%) (Fibroblast; [3]): 1% and 5%
Population Mitochondria Different-Phenotype (%) (Fibroblast; [3]): 4% and 5%
Population Mitotic Cells (%) (Fibroblast; [3]): 45% and 84%
Population Normal (%) (Fibroblast; [3]): 97% and 96%
Population Tubulin-Different-Phenotype (%) (Fibroblast; [3]): 26% and 54%
Total Cell Count (Fibroblast; [3]): 141 and 126
Population Apoptotic (%) (Fibroblast; [4]): 44% and 53%
Population Fragmented Nuclei (%) (Fibroblast; [4]): 19% and 25%
Population Healthy Nuclei (%) (Fibroblast; [4]): 64% and 49%
Population Hoechst High Intensity Objects (%) (Fibroblast; [4]): 3% and 5%
Population Membrane Permeable-Phenotype (%) (Fibroblast; [4]): 0% and 1%
Population Mitochondria Different-Phenotype (%) (Fibroblast; [4]): 6% and 7%
Population Mitotic Cells (%) (Fibroblast; [4]): 55% and 46%
Population Normal (%) (Fibroblast; [4]): 96% and 94%
Population Pyknosed Nuclei (%) (Fibroblast; [4]): 16% and 25%
Population Tubulin-Different-Phenotype (%) (Fibroblast; [4]): 37% and 60%
Total Cell Count (Fibroblast; [4]): 180 and 134
Population Apoptotic (%) (Fibroblast; [5]): 78% and 34%
Population Fragmented Nuclei (%) (Fibroblast; [5]): 30% and 32%
Population Healthy Nuclei (%) (Fibroblast; [5]): 59% and 47%
Population Hoechst High Intensity Objects (%) (Fibroblast; [5]): 6% and 2%
Population Mitochondria Different-Phenotype (%) (Fibroblast; [5]): 2% and 6%
Population Normal (%) (Fibroblast; [5]): 93% and 97%
Population Pyknosed Nuclei (%) (Fibroblast; [5]): 9% and 20%
Population Tubulin-Different-Phenotype (%) (Fibroblast; [5]): 23% and 68%
Total Cell Count (Fibroblast; [5]): 157 and 132
Population Apoptotic (%) (Fibroblast; [6]): 63% and 62%
Population Fragmented Nuclei (%) (Fibroblast; [6]): 22% and 30%
Population Healthy Nuclei (%) (Fibroblast; [6]): 66% and 51%
Population Hoechst High Intensity Objects (%) (Fibroblast; [6]): 6% and 1%
Population Membrane Permeable-Phenotype (%) (Fibroblast; [6]): 0% and 5%
Population Mitochondria Different-Phenotype (%) (Fibroblast; [6]): 12% and 14%
Population Mitotic Cells (%) (Fibroblast; [6]): 36% and 37%
Population Normal (%) (Fibroblast; [6]): 93% and 98%
Population Pyknosed Nuclei (%) (Fibroblast; [6]): 10% and 18%
Population Tubulin-Different-Phenotype (%) (Fibroblast; [6]): 37% and 64%
Total Cell Count (Fibroblast; [6]): 192 and 135
Population Apoptotic (%) (HEK-293T; [1]): 36% and 47%
Population Fragmented Nuclei (%) (HEK-293T; [1]): 5% and 8%
Population Healthy Nuclei (%) (HEK-293T; [1]): 83% and 72%
Population Hoechst High Intensity Objects (%) (HEK-293T; [1]): 5% and 10%
Population Membrane Permeable-Phenotype (%) (HEK-293T; [1]): 0%
Population Mitochondria Different-Phenotype (%) (HEK-293T; [1]): 40% and 53%
Population Mitotic Cells (%) (HEK-293T; [1]): 63% and 52%
Population Normal (%) (HEK-293T; [1]): 94% and 89%
Population Pyknosed Nuclei (%) (HEK-293T; [1]): 11% and 19%
Population Tubulin-Different-Phenotype (%) (HEK-293T; [1]): 25% and 22%
Total Cell Count (HEK-293T; [1]): 418 and 258
Population Apoptotic (%) (HEK-293T; [2]): 40% and 54%
Population Fragmented Nuclei (%) (HEK-293T; [2]): 9% and 3%
Population Healthy Nuclei (%) (HEK-293T; [2]): 75% and 80%
Population Hoechst High Intensity Objects (%) (HEK-293T; [2]): 11% and 8%
Population Membrane Permeable-Phenotype (%) (HEK-293T; [2]): 0%
Population Mitochondria Different-Phenotype (%) (HEK-293T; [2]): 53% and 70%
Population Mitotic Cells (%) (HEK-293T; [2]): 60% and 45%
Population Normal (%) (HEK-293T; [2]): 88% and 91%
Population Pyknosed Nuclei (%) (HEK-293T; [2]): 14% and 16%
Population Tubulin-Different-Phenotype (%) (HEK-293T; [2]): 37% and 40%
Total Cell Count (HEK-293T; [2]): 455 and 322
Population Apoptotic (%) (HEK-293T; [3]): 21% and 45%
Population Fragmented Nuclei (%) (HEK-293T; [3]): 8% and 11%
Population Healthy Nuclei (%) (HEK-293T; [3]): 77% and 78%
Population Hoechst High Intensity Objects (%) (HEK-293T; [3]): 2% and 7%
Population Membrane Permeable-Phenotype (%) (HEK-293T; [3]): 0% and 1%
Population Mitochondria Different-Phenotype (%) (HEK-293T; [3]): 24% and 35%
Population Mitotic Cells (%) (HEK-293T; [3]): 78% and 54%
Population Normal (%) (HEK-293T; [3]): 97% and 92%
Population Pyknosed Nuclei (%) (HEK-293T; [3]): 13% and 9%
Population Tubulin-Different-Phenotype (%) (HEK-293T; [3]): 16% and 11%
Total Cell Count (HEK-293T; [3]): 549 and 352
Population Apoptotic (%) (HEK-293T; [4]): 25% and 36%
Population Fragmented Nuclei (%) (HEK-293T; [4]): 10% and 5%

Reference: ChEMBL document CHEMBL5724801, “EUbOPEN Chemogenomics Library - Multiplex” (2024)
